An excerpt weighted towards active compounds, which were near 3.6% of everything screened.
FID counter – compounds displacing fluorescent DNA intercalator, primary screen, artefact control for HCV NS3 helicase inhibitor project, biochemical, FID fluorescence | DNA fluorescent intercalator displacement | actives 0.17% (n = 290,000) | inhibition, % at 7.9 µM; in the data active = inhibition above about 37%;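 note: higher means more ethidium bromide displaced from hairpin DNA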
HCV NS3 hel inh – inhibitors of HCV NS3 helicase, primary screen, biochemical, Cy5 molecular beacon fluorescence | NS3 helicase DNA unwinding | actives 0.56% (n = 290,000) | Hepatitis C virus NS3 helicase | inhibition, % at 10.9 µM;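 active = inhibition above the mean of all tested compounds plus 3 SD, set per campaign, cut at about 35% in these data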
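Test system: hepatitis C virus NS3 helicase domain fragment enzyme. Also added: annealed dual-labelled DNA beacon duplex, ATP-started. Timing: 60 min unwinding reaction at 25 °C after ATP addition. Technique: Cy5 fluorescence. Measure: % inhibition of unwinding.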
FGF22 binding – binders of human FGF22 protein, primary screen, FGF22 synaptogenesis inhibitor project, biophysical, thermal shift, single point; recombinant FGF22 thermal shift, SYPRO orange fluorescence; percent of sucrose octasulfate shift, DMSO zero; activity (Tm shift, normalised), % at 9.99 µM; actives 1.5% (n = 340,000);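 active = mean Tm shift, scaled 0 neutral to 100 positive control, at about 1.3% or above, every replicate too, limit read from the data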
Target sequence (Q9HCT0 whole entry, looked up): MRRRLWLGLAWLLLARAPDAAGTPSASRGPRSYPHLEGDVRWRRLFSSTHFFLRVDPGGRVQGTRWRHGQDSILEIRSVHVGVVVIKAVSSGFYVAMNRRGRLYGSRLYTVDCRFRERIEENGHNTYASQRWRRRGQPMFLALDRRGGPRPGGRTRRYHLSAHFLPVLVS
EBNA-1 inhibitor – EBNA-1 DNA-binding inhibitors, primary screen, biochemical, fluorescence polarization; inhibition, % at 14.8 µM; actives 0.34% (n = 300,000); in the data active = inhibition above about 28%
NR3A LBD binder – binders of NR3A ligand-binding domain, primary screen, biophysical, differential scanning fluorimetry, uHTS; actives 2.5% (n = 340,000); Tm shift relative to glycine control, % at 25 µM; Glutamate receptor ionotropic, NMDA 3A (GRIN3A) ligand-binding domain; NR3A LBD differential scanning fluorimetry, Tm shift; 0% = protein alone, 100% = glycine-bound protein;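 active = melting temperature shift of at least 10% of the positive control shift, at one fixed dose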
ZTA counter – blocks Epstein-Barr virus ZTA, an EBNA-1 counter-screen | P03206 | ZTA-DNA binding, fluorescence polarization | inhibition, % at 11 µM | actives 0.15% (n = 320,000); in the data active = inhibition above about 33%
Target sequence (P03206 whole entry, looked up): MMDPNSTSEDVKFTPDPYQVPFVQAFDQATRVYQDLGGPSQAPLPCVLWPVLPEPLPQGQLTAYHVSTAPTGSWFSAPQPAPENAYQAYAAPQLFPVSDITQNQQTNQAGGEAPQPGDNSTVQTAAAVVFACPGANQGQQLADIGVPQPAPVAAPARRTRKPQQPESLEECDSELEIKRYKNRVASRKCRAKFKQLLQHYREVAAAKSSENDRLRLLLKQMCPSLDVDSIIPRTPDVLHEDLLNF
Numbers stand for hits; - = inactive; . = not tested or not shown.

SMILES	FID counter	HCV NS3 hel inh	FGF22 binding	EBNA-1 inhibitor	NR3A LBD binder	ZTA counter
COc1ccccc1NS(=O)(=O)c1cccc(NC(=O)Nc2ccccc2)c1	-	-	-	-	22	-
CC1=C(C(=O)Nc2cccc([N+](=O)[O-])c2)C2(CCC(C)CC2)OC1=O (stereo not given)	-	-	44	-	-	-
O=C1c2ccccc2NC2(CCCC2)N1O	-	-	.	-	-	-
Cc1ccc(S(=O)(=O)N(C)C[C@@H]2OCCCC[C@@H](C)Oc3ccc(NS(=O)(=O)c4c(C)noc4C)cc3C(=O)N([C@@H](C)CO)C[C@H]2C)cc1	.	.	-	.	.	.
CC=Cc1ccc2n(c1=O)C[C@@H]1[C@@H](CO)[C@H](C(=O)NCc3ccccc3)N(S(C)(=O)=O)[C@H]21 (mixture of isomers)	.	.	-	.	.	.
CCc1ccc(-c2cc(C)no2)cc1S(=O)(=O)Nc1cc(C)on1	-	-	-	-	31	-
Cc1ccc(/C=C/S(=O)(=O)NCC(=O)O)cc1	-	-	43.3	-	-	-
COc1ccc(NS(=O)(=O)c2ccc(O)c(NC(=O)c3cc4c(C)nn(-c5ccc(F)cc5)c4s3)c2)cc1	-	-	.	-	31	-
COc1ccc(C(=O)N/N=C/c2ccccc2OC(=O)c2ccccc2)cc1	-	-	-	-	-	-
Cc1ccc([N+](=O)[O-])cc1NC(=O)c1c(-c2ccccc2)noc1C	-	-	-	-	13	-
Cc1ccc(OCC(O)Cn2c3ccccc3c3ccccc32)cc1 (stereo not given)	-	-	.	-	12	-
CCOc1ccc(C(=O)OCC(=O)NCCNC(=O)COC(=O)c2ccc(OCC)cc2)cc1	-	-	-	-	14	-
Cc1cc(S(=O)(=O)Nc2c(NC3CCCCC3)c3ccccc3oc2=O)ccc1F	-	-	-	-	-	-
Nc1ccccc1SCC(=O)Nc1nc(-c2ccccc2)cs1	-	-	1.5	-	11	-
Cc1ccc([N+](=O)[O-])cc1S(=O)(=O)Nc1cccc(S(=O)(=O)Nc2ccccc2C(=O)O)c1	.	.	.	.	-	.
Cc1[nH]n(-c2nc(-c3ccc(Cl)cc3)cs2)c(=O)c1N=Nc1ccc(O)cc1	-	-	43	-	19	-
CCN(C(=O)COC(=O)c1ccc(Cl)c(N)c1)C1CCS(=O)(=O)C1 (stereo not given)	-	-	43	-	-	-
COc1cccc(C(=O)CC(=O)C(=O)Nc2cc(OC)ccc2OC)c1	-	-	-	-	-	-
O=C(Nc1cccc([N+](=O)[O-])c1)Nc1cccc([N+](=O)[O-])c1	-	-	-	-	26	-
COCCNC(=O)c1cc2cc3ccc(OC)cc3nc2o1	-	-	-	-	-	-
O=C1/C(=C\c2ccc(O)c(O)c2)C(c2ccccc2)=NN1c1ccccc1	-	-	-	.	12	.
Cc1ccc(N(CC(=O)NCc2ccccc2Cl)S(=O)(=O)c2c(C)noc2C)cc1	-	-	-	-	-	-
C[C@@H]1CN([C@@H](C)CO)C(=O)c2cc(NC(=O)CCCN(C)C)ccc2O[C@@H]1CN(C)Cc1ccc2c(c1)OCO2	.	.	-	.	.	.
CC(C)[C@@H](C)NC(=O)N(C)C[C@H]1OCc2ccccc2-c2ccccc2C(=O)N([C@H](C)CO)C[C@@H]1C	.	.	-	.	.	.
Cn1c(N=Nc2ccc(N3CCOCC3)cc2)[n+](C)c2ccccc21	59	-	-	.	-	.
SMILES	FID counter	HCV NS3 hel inh	FGF22 binding	EBNA-1 inhibitor	NR3A LBD binder	ZTA counter
O=C(c1ccc(CSc2ccccc2)cc1)N1CCN(c2ccccc2)CC1	-	-	43	-	-	-
CN(C)CCCNC(=O)C[C@H]1CC[C@@H](NC(=O)Cc2cccnc2)[C@@H](CO)O1	.	.	-	.	.	.
NS(=O)(=O)c1ccc(CCNC(=O)C2CCN(S(=O)(=O)c3ccc(Br)s3)CC2)cc1	-	-	-	-	13	-
COc1ccc([Si](C)(C)[C@@H]2[C@@H](CCO)O[C@]3(C(=O)N(Cc4cccc(NC(C)=O)c4)c4ccccc43)[C@H]2C)cc1	.	.	-	.	.	.
CO[C@H]1CN(C)C(=O)c2ccc(NC(=O)Nc3c(C)noc3C)cc2OC[C@H](C)N(CCC(F)(F)F)C[C@@H]1C	.	.	-	.	.	.
Cc1ccccc1NC(=S)N(CCc1c(C)[nH]c2ccc(F)cc12)Cc1cccnc1	-	-	.	-	-	-
Cc1cccc(NC(=O)CCCSc2nc3ccccc3[nH]2)c1	-	-	43	-	-	-
CCCOC(=O)c1c(-c2ccccc2)nc(CC)c(C(=O)SCC)c1CCC	.	.	-	-	10	-
Oc1ccc(NC(=S)N=Nc2c(O)[nH]c3ccc(Br)cc23)cc1	-	-	-	.	-	.
COc1ccc(OCCn2nnc(-c3ccc(Cl)cc3)n2)cc1	-	-	.	-	15	-
O=C1C2(CCCC13COC(c1ccc(O)cc1)OC3)COC(c1ccc(O)cc1)OC2 (stereo not given)	-	-	-	-	26	-
CC(=O)c1cc(-c2ccccc2)n(CCC(=O)NC2CCCC2)c1C	-	-	44	-	-	-
O=C(COC(=O)CCc1ccccc1)NCc1ccccc1	.	.	-	.	-	-
CN1CCN(C(=O)C[C@H]2CC[C@@H]3[C@H](COC[C@@H](O)CN3Cc3ccc(Oc4ccccc4)cc3)O2)CC1	.	.	-	.	.	.
C[C@@H]1CN([C@@H](C)CO)C(=O)c2cc(NC(=O)Cn3cnnn3)ccc2O[C@@H]1CN(C)S(=O)(=O)c1ccccc1	.	.	-	.	.	.
C[C@H](CO)N1C[C@H](C)[C@H](CN(C)C(=O)Nc2ccc(F)cc2)Oc2ncc(-c3ccc(C#N)cc3)cc2C1=O	.	.	-	.	.	.
COC(=O)CN1C(=S)N(Cc2ccccc2)C(=O)C1CC(=O)Nc1ccc(Br)cc1 (stereo not given)	-	-	.	-	18	-
O=C(NC(Cc1ccccc1)C(=O)Oc1ccc2c(C(F)(F)F)cc(=O)oc2c1)OCc1ccccc1 (stereo not given)	-	-	.	-	14	-
CCOc1ccc(C(C)NC(=S)NCc2ccc(Cl)cc2)cc1 (stereo not given)	-	-	43.3	-	-	-
C[C@@H]1CCCCO[C@@H](CN(C)C(=O)Nc2ccc(C(F)(F)F)cc2)[C@H](C)CN([C@@H](C)CO)C(=O)c2cc(NS(=O)(=O)c3cn(C)cn3)ccc2O1	.	.	-	.	.	.
CS(=O)(=O)N(CCc1ccccc1)CC(=O)NCc1ccccc1	-	-	-	-	36	-
CCOc1ccccc1C1NC(=O)c2ccccc2N1 (stereo not given)	.	.	44	.	-	.
COc1cccc(NC(=O)NCCc2ccc(Cl)cc2)c1	-	-	-	-	-	-
O=C(Nc1ccc(NC(=O)c2ccco2)cc1)c1ccc2c(c1)OCCO2	-	-	-	-	10	-

Bioassay records deposited in PubChem BioAssay by several laboratories.
